We go through 22 molecules from ChEMBL document CHEMBL1131590, “Muscarinic agonists with antipsychotic-like activity: structure-activity relationships of 1,2,5-thiadiazole analogues with functional dopamine antagonist activity” (J Med Chem, 1998).

The source made the active and inactive calls. The rule behind the calls is not given here. Bounds are passed on as bounds.

A short description of test [1]: In vitro inhibition of [3H]Oxo-Mas binding to M2 and M4 receptors in rat brain homogenate.
Test [2] has as its system Rattus norvegicus. Briefly: Inhibition of conditioned avoidance response in rat following s.c. administration. It is filed as functional. The conditions noted are these: sc. The procedure, abridged: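 Rats were tested sc over a full dose range in the conditioned avoidance model, six rats per point, up to 50 trials per session. ED50 is the dose giving 50% of the drug's maximal effect on avoidance responding.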

In test [3] the test system is Mus musculus. The test can be described thus: Inhibition of apomorphine-induced climbing following s.c. administration in mice. It is filed as functional. Conditions: sc. In outline: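 Male Bom:NMRI mice, n=10 per group, received saline or drug sc 50 min before the trial and apomorphine 2 mg/kg sc 20 min before it. Each mouse was placed alone in a cylindrical wire cage, and climbing time over a 60-s trial was recorded automatically. ED50 and 95% confidence limits came from logistic nonlinear regression over 3-4 doses.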

The subject of test [4] is Rattus norvegicus. Briefly: Conditioned avoidance responding in rat after subcutaneous administration (3 mg/kg); expressed as avoidance response/response failure. It is filed as functional. The procedure, abridged:
(§1)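 Single-dose screen in rats, given sc at the dose listed in each line. Each session typically ran 50 trials. Percent avoidance responses and percent response failures were recorded.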

For test [5], the system named is Mus musculus. The test can be described thus: Salivation after subcutaneous administration in mice. It is filed as functional. The conditions noted are these: sc. The procedure, abridged:
(§2)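 Mice received saline or drug sc. Side effects were scored 30 min after injection on a three-grade scale and expressed as percent of the maximum possible score. ED50 was obtained by graphic interpolation of the dose-response curve.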

The subject of test [6] is Mus musculus. Briefly: Tremor after subcutaneous administration in mice was determined. It is filed as functional. Conditions: sc. In outline: as §2
Test [7] deals with Rattus norvegicus. Briefly: Conditioned avoidance responding in rat after subcutaneous administration (0.3 mg/kg); expressed as avoidance response/response failure; 16/1. It is filed as functional, organism-based. In outline:
as §1

The test system of test [8] is Rattus norvegicus. Briefly: Conditioned avoidance responding in rat after subcutaneous administration (1 mg/kg); expressed as avoidance response/response failure. It is filed as functional. In outline: as §1
The test system of test [9] is Rattus norvegicus. Briefly: Conditioned avoidance responding in rat after subcutaneous administration (1 mg/kg); expressed as avoidance response/response failure; 18/21. It is filed as functional, organism-based.
The test system of test [10] is Rattus norvegicus. Briefly: Conditioned avoidance responding in rat after subcutaneous administration (0.3 mg/kg); expressed as avoidance response/response failure; 3/41. It is filed as functional, organism-based.
Test [11] has as its system Rattus norvegicus. The test can be described thus: Conditioned avoidance responding in rat after subcutaneous administration (0.3 mg/kg); expressed as avoidance response/response failure; 29/19. It is filed as functional, organism-based.
Test [12] concerns Rattus norvegicus. The test can be described thus: Conditioned avoidance responding in rat after subcutaneous administration (3 mg/kg); expressed as avoidance response/response failure; 48/20. It is filed as functional, organism-based. The procedure, abridged:
as §1

For test [13], the system named is Rattus norvegicus. The test can be described thus: Conditioned avoidance responding in rat after subcutaneous administration (0.3 mg/kg); expressed as avoidance response/response failure; 9/55. It is filed as functional, organism-based.
Test [14] can be described thus: In vitro inhibition of [3H]Oxo-Mas binding to M2 and M4 receptors in rat brain homogenate. The source holds these as a separate data set.
The test system of test [15] is Rattus norvegicus. Briefly: Conditioned avoidance responding in rat after subcutaneous administration (0.3 mg/kg); expressed as avoidance response/response failure; 24/63. It is filed as functional, organism-based. In outline: as §1

For the molecule `CCSc1nsnc1C1CN2CCC[C@H]1C2` (some centres not stated), the IC50 in [1] was 1.3 nM. For the same molecule, the ED50 came to 0.045 mg/kg in [2] and 0.047 mg/kg in [3].

In the case of `CCCSc1nsnc1[C@@H]1CN2CCC[C@@H]1C2`, the Activity in test [4] came to 51%. In addition, the median effective dose (ED50) in test [5] was above 30 mg/kg; in test [2] it was above 3 mg/kg; in test [3], 2.2 mg/kg; in [6], above 30 mg/kg. The molecule also gave an IC50 in test [1] of 13.3 nM.

As to `CCCCSc1nsnc1C1CN2CC[C@@H]1C2` (some centres not stated), in test [4], the Activity is listed as 100%. The molecule also returned an IC50 in test [1] of 4.2 nM. The molecule also came in with an ED50 in [2] above 1 mg/kg.

`CCCCSc1nsnc1[C@H]1CN2CCC[C@@H]1C2`: the outcome in test [7] was Active. Moreover, the ED50 was above 0.3 mg/kg in test [5], 0.017 mg/kg in [2], 0.012 mg/kg in [3] and above 0.3 mg/kg in [6]. In test [1], the IC50 came out at 0.5 nM.

`CCCCSc1nsnc1C1CN2CC[C@H]1C2` (some centres not stated): the Activity in [4] is 0%. This molecule displayed a half-maximal inhibitory concentration (IC50) in test [1] of 1.3 nM. The 50% effective dose (ED50) in [2] was below 1 mg/kg.

As for `CCCCSc1nsnc1C1CN2CCC[C@H]1C2` (some centres not stated), the IC50 in [1] came out at 0.47 nM. In addition, the Activity in [8] was found to be 32%. The figures for the ED50 in [2] and in [3] were 0.007 mg/kg and 0.045 mg/kg, respectively.

Take `CC[C@@H]1C(=O)OC[C@@H]1Cc1cncn1C` [PILOCARPINE]: the ED50 in test [5] is 4 mg/kg; in test [2] it was 4.5 mg/kg; in test [3], 3.87 mg/kg; in [6], above 10 mg/kg. Also, the IC50 in test [1] worked out at 67 nM. Besides, in test [9], the Activity result is “Weak activity”.

In turn, `CCCCSc1nsnc1[C@@H]1CN2CCC[C@@H]1C2` had an Activity in test [4] of 86%. Also, in test [1], the IC50 was determined as 9.9 nM. The molecule further displayed an ED50 in test [2] above 3 mg/kg.

In the case of `CCCCSc1nsnc1[C@@H]1CN2CCC[C@H]1C2`, the median effective dose (ED50) was above 3 mg/kg in test [5], 0.018 mg/kg in test [2], 0.026 mg/kg in test [3] and above 3 mg/kg in test [6]. Besides, the IC50 in [1] was determined as 0.53 nM. This molecule also returned an Activity in test [8] of 8%.

In test [4], `CCCSc1nsnc1[C@H]1CN2CCC[C@@H]1C2` returned an Activity of 31%. Also, the median effective dose (ED50) in test [5] was above 3 mg/kg; in test [2] it was 0.013 mg/kg; in test [3], 0.021 mg/kg; in [6], 2.2 mg/kg. Moreover, the IC50 in test [1] worked out at 0.64 nM.

`CCCSc1nsnc1C1CN2CCC[C@H]1C2` (some centres not stated) gave an IC50 in test [1] of 1.4 nM. In test [8], this molecule came in with an Activity of 41%. The ED50 in test [2] and in [3] was 0.056 mg/kg throughout.

Molecule `CCCSc1nsnc1[C@@H]1CN2CCC[C@H]1C2` showed an Activity in test [4] of 39%. Moreover, the 50% effective dose (ED50) in test [5] is above 3 mg/kg; in test [2], 0.03 mg/kg; in test [3] it was 0.17 mg/kg; in [6], 1.3 mg/kg. The molecule also showed a half-maximal inhibitory concentration (IC50) in test [1] of 0.65 nM.

For the molecule `CCCCCSc1nsnc1C1CN2CCC[C@H]1C2` (some centres not stated), the result in test [10] was inactive. The same molecule showed a half-maximal inhibitory concentration (IC50) in [1] of 2.5 nM. The ED50 stood at 0.065 mg/kg in test [2] and 0.054 mg/kg in test [3].

For the molecule `CCCCCCSc1nsnc1C1CN2CCC[C@H]1C2` (some centres not stated), in [11], the Activity entry is “Weak activity”. This molecule also showed a 50% inhibitory concentration (IC50) in test [1] of 3.3 nM. Further, the ED50 in [2] amounted to 0.1 mg/kg; in test [3], 0.06 mg/kg.

`CSc1nsnc1C1CN2CCC[C@H]1C2` (some centres not stated) gave an IC50 in [1] of 2.9 nM. Also, the 50% effective dose (ED50) in test [2] amounted to 0.14 mg/kg; in test [3] it was 0.2 mg/kg.

With `CCCCSc1nsnc1C1CN2CCC1CC2` (configuration not stated) [VEDACLIDINE], the Activity in [4] is given as 18%. For the same molecule, the IC50 in test [1] came to 2.2 nM. For the same molecule, the 50% effect level in test [2] (ED50) was put at a dose of 0.1 mg/kg.

Take `CCCSc1nsnc1[C@H]1CN2CCC[C@H]1C2`: the Activity in test [4] is reported as 86%. For the same molecule, the 50% effective dose (ED50) in test [5] was above 30 mg/kg; in test [2], above 3 mg/kg; in test [3], 2.21 mg/kg; in [6], above 30 mg/kg. For the same molecule, the IC50 in test [1] was 3.6 nM.

As to `CCCCSc1nsnc1[C@H]1CN2CCC[C@H]1C2`, the median effective dose (ED50) in [5] was above 1 mg/kg; in test [2], above 3 mg/kg; in test [3], above 1 mg/kg; in [6] it was above 1 mg/kg. The molecule also displayed an IC50 in [1] of 2.3 nM. In test [12], the Activity entry was “Weak activity”.

On to `O=C(CCCN1CCC(O)(c2ccc(Cl)cc2)CC1)c1ccc(F)cc1` [HALOPERIDOL], for which the outcome in [13] was inactive. The figures for the median effective dose (ED50) in [2] and in test [3] were 0.11 mg/kg and 0.08 mg/kg, respectively.

On to `CCCCSc1nsnc1C1=CCCN(C)C1`, for which the Activity in test [4] was determined as 57%. This molecule came in with an ED50 in test [2] of 2.8 mg/kg. In test [14], this molecule registered an IC50 of 1.3 nM.

In the case of `CCCCSc1nsnc1C1CN2CCC[C@@H]1C2` (some centres not stated), in [4], the Activity was determined as 97%. The IC50 in [1] amounted to 6.1 nM. Further, the median effective dose (ED50) in [2] is above 3 mg/kg.

Take `O=C1CCCN1CC#CCN1CCCC1` [OXOTREMORINE]: the ED50 in test [5] stood at 0.2 mg/kg; in test [2], 0.3 mg/kg; in test [3] it was 0.09 mg/kg; in test [6], 0.24 mg/kg. Further, the half-inhibitory concentration (IC50) in test [1] was 5 nM. In addition, the outcome in [15] was inactive.
